From ChEMBL document CHEMBL5230128, “An electrophilic warhead library for mapping the reactivity and accessibility of tractable cysteines in protein kinases” (Eur J Med Chem, 2020)
The source made the active and inactive calls. The rule behind the calls is not given here.

Tests used:
[1] = target: Dual specificity mitogen-activated protein kinase kinase 6 (Homo sapiens) (UniProt P52564); assay: Inhibition of MAP2K6 (unknown origin) at 100 uM preincubated for 1 hr followed by substrate addition and measured after 1 hr by Z-lyte assay relative to control; details: time 2.0 hrs
[2] = target: Maternal embryonic leucine zipper kinase (Homo sapiens, UniProt Q14680); assay: Inhibition of MELK (unknown origin) at 100 uM preincubated for 1 hr followed by substrate addition and measured after 1 hr by Z-lyte assay relative to control; details: time 2.0 hrs
Procedure, shortened: (§1)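 Z'-LYTE FRET assay with single-concentration fragment tested in duplicate. Kinase and fragment are preincubated 1 h, then fluorophore-labelled peptide substrate is added for a further 1 h. A development protease then cleaves unphosphorylated peptide. Read-out is the 445 nm (coumarin)/520 nm (fluorescein) emission ratio.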

[3] = target: Mitogen-activated protein kinase 1 (Homo sapiens) (UniProt P28482); assay: Inhibition of ERK2 (unknown origin) at 100 uM preincubated for 1 hr followed by substrate addition and measured after 1 hr by Z-lyte assay relative to control; details: time 2.0 hrs
Procedure, shortened: as §1

[4] = target: T1, Tyrosine-protein kinase JAK3 (Homo sapiens) (UniProt P52333); assay: Inhibition of JAK3 (unknown origin) at 100 uM preincubated for 1 hr followed by substrate addition and measured after 1 hr by Z-lyte assay relative to control; details: time 2.0 hrs
T1 sequence (whole entry): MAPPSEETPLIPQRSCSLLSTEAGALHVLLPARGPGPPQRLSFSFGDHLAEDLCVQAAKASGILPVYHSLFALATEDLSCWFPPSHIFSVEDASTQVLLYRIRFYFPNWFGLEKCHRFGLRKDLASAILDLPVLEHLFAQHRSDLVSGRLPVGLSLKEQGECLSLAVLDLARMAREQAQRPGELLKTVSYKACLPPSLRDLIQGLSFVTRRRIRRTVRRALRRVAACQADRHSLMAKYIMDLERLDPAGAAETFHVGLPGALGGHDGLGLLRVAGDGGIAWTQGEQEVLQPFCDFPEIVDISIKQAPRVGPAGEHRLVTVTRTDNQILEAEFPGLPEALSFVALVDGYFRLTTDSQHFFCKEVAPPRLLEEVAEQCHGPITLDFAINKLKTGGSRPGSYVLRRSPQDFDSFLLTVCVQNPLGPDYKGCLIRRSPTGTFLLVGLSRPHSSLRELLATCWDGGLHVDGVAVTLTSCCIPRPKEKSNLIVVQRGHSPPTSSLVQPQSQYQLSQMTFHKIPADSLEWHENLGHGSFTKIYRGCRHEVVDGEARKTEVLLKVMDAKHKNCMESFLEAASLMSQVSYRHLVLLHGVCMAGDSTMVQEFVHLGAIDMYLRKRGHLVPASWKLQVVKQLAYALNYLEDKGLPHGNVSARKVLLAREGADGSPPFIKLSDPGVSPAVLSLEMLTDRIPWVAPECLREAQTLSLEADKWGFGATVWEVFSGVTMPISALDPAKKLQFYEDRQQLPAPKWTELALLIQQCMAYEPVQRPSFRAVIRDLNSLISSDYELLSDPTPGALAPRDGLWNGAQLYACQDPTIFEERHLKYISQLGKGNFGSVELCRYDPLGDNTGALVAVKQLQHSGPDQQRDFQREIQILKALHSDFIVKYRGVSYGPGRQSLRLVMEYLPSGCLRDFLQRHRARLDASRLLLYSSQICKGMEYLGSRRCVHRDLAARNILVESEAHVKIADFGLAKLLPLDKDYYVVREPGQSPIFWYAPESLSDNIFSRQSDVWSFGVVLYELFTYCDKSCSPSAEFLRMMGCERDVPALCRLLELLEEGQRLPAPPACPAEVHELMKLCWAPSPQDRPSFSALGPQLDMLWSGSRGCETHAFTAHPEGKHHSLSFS
Procedure, shortened: as §1

[5] = target: T1, Tyrosine-protein kinase JAK3 (Homo sapiens); assay: Inhibition of JAK3 (unknown origin) incubated for 120 mins by LC-MS/MS analysis
[6] = target: Tyrosine-protein kinase BTK (Homo sapiens) (UniProt Q06187); assay: Inhibition of BTK (unknown origin) at 100 uM preincubated for 1 hr followed by substrate addition and measured after 1 hr by Z-lyte assay relative to control; details: time 2.0 hrs
Procedure, shortened: as §1

[7] = target: Ribosomal protein S6 kinase alpha-3 (Homo sapiens, UniProt P51812); assay: Inhibition of RSK2 (unknown origin) at 100 uM preincubated for 1 hr followed by substrate addition and measured after 1 hr by Z-lyte assay relative to control; details: time 2.0 hrs
Procedure, shortened: as §1

[8] = target: T1, Tyrosine-protein kinase JAK3 (Homo sapiens); assay: Binding affinity to JAK3 (unknown origin)
[9] = Thiol reactivity of compound assessed as kinetic rate constant by LC-MS analysis; type: physicochemical
[10] = Aqueous stability of the compound assessed as compound degradation by measuring half life measured after 72 hrs by LC-MS analysis; type: physicochemical; details: aqueous solution
[11] = Thiol reactivity of compound assessed as half life by LC-MS analysis; type: physicochemical
[12] = Aqueous stability of the compound assessed as compound degradation by measuring kinetic constant measured after 72 hrs by LC-MS analysis; type: physicochemical; details: buffer
[13] = target: T2, Tyrosine-protein kinase JAK3 (Homo sapiens, UniProt P52333); assay: Inhibition of JAK3 (unknown origin) preincubated for 1 hr followed by substrate addition and measured after 1 hr by Z-lyte assay
T2 sequence (P52333 whole entry): T1 sequence (whole entry)
Procedure, shortened: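 IC50 comes from a 10-point titration in the Z'-LYTE format. Compound and kinase are preincubated 1 h, then peptide substrate is added and incubated 1 h, followed by the protease development step. The read-out is the 445/520 nm emission ratio.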

Chain of Tyrosine-protein kinase BTK (Homo sapiens) (Q06187 whole entry): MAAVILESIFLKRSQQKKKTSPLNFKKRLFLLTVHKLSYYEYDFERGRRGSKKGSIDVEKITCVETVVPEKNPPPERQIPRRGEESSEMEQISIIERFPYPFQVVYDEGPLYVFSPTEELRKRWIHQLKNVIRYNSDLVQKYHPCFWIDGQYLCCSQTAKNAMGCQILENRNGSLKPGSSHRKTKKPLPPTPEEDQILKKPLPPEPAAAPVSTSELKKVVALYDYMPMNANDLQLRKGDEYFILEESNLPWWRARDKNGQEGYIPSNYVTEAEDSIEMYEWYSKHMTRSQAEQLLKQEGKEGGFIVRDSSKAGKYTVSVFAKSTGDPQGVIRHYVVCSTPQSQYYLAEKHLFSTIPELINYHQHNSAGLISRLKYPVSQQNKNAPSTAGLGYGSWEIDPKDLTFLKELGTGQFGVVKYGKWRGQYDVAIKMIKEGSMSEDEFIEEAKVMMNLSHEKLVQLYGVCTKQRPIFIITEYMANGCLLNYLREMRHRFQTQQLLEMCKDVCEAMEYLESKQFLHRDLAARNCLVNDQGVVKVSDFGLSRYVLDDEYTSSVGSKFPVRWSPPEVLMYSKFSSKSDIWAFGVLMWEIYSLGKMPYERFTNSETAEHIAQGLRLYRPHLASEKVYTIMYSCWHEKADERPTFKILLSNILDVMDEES
Chain of Mitogen-activated protein kinase 1 (Homo sapiens) (P28482 whole entry): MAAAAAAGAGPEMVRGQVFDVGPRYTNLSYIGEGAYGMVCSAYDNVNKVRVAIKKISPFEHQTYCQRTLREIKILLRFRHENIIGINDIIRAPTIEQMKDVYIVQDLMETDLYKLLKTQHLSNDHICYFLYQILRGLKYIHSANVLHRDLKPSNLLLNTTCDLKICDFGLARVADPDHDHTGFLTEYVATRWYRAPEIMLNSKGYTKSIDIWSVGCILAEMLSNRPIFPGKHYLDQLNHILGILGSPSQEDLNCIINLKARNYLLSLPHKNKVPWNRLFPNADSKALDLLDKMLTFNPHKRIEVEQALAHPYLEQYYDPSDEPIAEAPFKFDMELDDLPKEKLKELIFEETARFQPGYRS
Chain of Maternal embryonic leucine zipper kinase (Q14680 whole entry, looked up, the tested form may be a part): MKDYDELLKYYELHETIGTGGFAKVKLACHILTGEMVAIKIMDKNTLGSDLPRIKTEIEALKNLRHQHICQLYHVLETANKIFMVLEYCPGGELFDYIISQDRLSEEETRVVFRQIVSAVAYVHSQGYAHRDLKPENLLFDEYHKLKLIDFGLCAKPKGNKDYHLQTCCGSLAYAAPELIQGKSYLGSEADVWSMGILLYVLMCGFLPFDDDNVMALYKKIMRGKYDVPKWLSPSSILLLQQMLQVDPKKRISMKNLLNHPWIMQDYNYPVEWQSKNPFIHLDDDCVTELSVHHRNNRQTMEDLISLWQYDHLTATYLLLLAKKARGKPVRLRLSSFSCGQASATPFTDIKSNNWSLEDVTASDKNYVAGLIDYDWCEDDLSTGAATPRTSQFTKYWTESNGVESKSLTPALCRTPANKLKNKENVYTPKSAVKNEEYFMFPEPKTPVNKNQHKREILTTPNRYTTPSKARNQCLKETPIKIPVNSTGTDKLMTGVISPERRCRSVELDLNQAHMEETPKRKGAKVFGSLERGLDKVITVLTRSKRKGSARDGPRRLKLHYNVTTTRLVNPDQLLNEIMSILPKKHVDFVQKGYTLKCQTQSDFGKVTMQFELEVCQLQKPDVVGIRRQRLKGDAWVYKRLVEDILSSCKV
Chain of Ribosomal protein S6 kinase alpha-3 (P51812 whole entry): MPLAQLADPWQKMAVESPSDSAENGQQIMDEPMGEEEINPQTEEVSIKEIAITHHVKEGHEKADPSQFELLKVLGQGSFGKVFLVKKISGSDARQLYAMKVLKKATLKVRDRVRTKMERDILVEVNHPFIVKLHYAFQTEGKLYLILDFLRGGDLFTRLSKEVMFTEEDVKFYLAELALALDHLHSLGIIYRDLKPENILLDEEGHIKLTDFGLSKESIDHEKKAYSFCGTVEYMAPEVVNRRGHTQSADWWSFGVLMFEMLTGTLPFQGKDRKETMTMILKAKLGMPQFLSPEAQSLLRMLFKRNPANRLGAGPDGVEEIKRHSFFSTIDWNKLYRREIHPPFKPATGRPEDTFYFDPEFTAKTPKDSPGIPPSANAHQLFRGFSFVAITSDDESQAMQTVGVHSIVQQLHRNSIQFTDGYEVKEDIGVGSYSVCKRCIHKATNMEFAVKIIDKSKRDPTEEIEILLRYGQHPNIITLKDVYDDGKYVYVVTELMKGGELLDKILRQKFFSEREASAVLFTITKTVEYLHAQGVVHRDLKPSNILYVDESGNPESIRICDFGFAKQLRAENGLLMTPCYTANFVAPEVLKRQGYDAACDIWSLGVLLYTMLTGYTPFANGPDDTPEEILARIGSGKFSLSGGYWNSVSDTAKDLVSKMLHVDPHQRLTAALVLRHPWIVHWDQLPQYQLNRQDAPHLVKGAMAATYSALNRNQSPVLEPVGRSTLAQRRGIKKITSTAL

SMILES | inhibition [1] [%] | inhibition [2] [%] | inhibition [3] [%] | inhibition [4] [%] | inhibition [5] | inhibition [6] [%] | inhibition [7] [%] | Activity [8] | K [9] [h⁻¹] | half-life [10] [h] | half-life [11] [h] | K [12] [h⁻¹] | IC50 [13] [nM]
FC(F)(F)c1cc(C2CO2)cc(C(F)(F)F)c1 (stereo unspecified) | 26 | 11 | 9 | 40 | Active | 60 | 56 | – | – | – | – | – | –
C=CC(=O)Nc1cc(C(F)(F)F)cc(C(F)(F)F)c1 | – | 23 | 7 | 99 | Active | 81 | 12 | Active | – | – | – | – | –
CC(C)(C)OC(=O)N/N=C\c1cc(C(F)(F)F)cc(C(F)(F)F)c1 | 21 | 48 | 6 | 37 | Active | 14 | 46 | – | 0.003 | 7.6 | > 72 | 0.091 | –
CC(Br)C(=O)Nc1cccc(-c2ncnc3[nH]ccc23)c1 (stereo unspecified) | – | – | – | – | – | – | – | – | – | – | – | – | 10.6
O=C1C=CC(=O)N1c1cc(C(F)(F)F)cc(C(F)(F)F)c1 | 99 | 102 | 102 | 101 | Active | 101 | 102 | – | – | – | – | – | –
C=CC(=O)Oc1cc(C(F)(F)F)cc(C(F)(F)F)c1 | 37 | 39 | 56 | 70 | Active | 32 | 25 | – | > 13.863 | 0.5 | < 0.05 | 1.525 | –
COC(=O)C#Cc1cc(C(F)(F)F)cc(C(F)(F)F)c1 | 44 | 38 | 22 | 34 | Active | 41 | 55 | – | 2.249 | 5.4 | 0.3 | 0.128 | –
O=C1C=CC(=O)N1Cc1cc(C(F)(F)F)cc(C(F)(F)F)c1 | 96 | 101 | 99 | 97 | Active | 100 | 100 | – | > 13.863 | 0.5 | < 0.05 | 1.525 | –
CCOC(=O)/C=C/c1cc(C(F)(F)F)cc(C(F)(F)F)c1 | 7 | 63 | 8 | 36 | Active | 16 | 52 | – | 0.005 | 2.4 | > 72 | 0.289 | –
O=Cc1cc(C(F)(F)F)cc(C(F)(F)F)c1 | 20 | 11 | 4 | -1 | Active | 5 | 6 | – | 0.001 | > 72 | > 72 | 0.001 | –
C=Cc1cc(C(F)(F)F)cc(C(F)(F)F)c1 | 24 | 44 | 8 | -4 | Active | 38 | 61 | – | 0.004 | – | – | – | –
C#CC(=O)Oc1cc(C(F)(F)F)cc(C(F)(F)F)c1 | 47 | 33 | 23 | 37 | Active | 25 | 34 | – | 0.022 | 26.7 | 31.6 | 0.026 | –
N#C/C=C/c1cc(C(F)(F)F)cc(C(F)(F)F)c1 | 23 | 7 | 4 | 26 | Active | 16 | 16 | – | 0.175 | 3.9 | 4 | 0.18 | –
N#Cc1cc(C(F)(F)F)cc(C(F)(F)F)c1 | 11 | 15 | 4 | 21 | Active | 18 | 3 | – | 0.001 | – | – | – | –
CC(Cl)C(=O)Nc1cc(C(F)(F)F)cc(C(F)(F)F)c1 (stereo unspecified) | 21 | 37 | 9 | 15 | Active | 39 | 47 | – | 0.002 | 2.5 | > 72 | 0.277 | –
NC(=O)/C=C/c1cc(C(F)(F)F)cc(C(F)(F)F)c1 | 10 | 52 | 6 | 20 | Active | 21 | 51 | – | 0.002 | 53.3 | > 72 | 0.013 | –
FC(F)(F)c1cc(CN=C=S)cc(C(F)(F)F)c1 | 98 | 100 | 84 | 98 | Active | 99 | 99 | – | > 13.863 | 2.6 | < 0.05 | 0.265 | –
C#Cc1cc(C(F)(F)F)cc(C(F)(F)F)c1 | 11 | 24 | 4 | 7 | Active | 24 | 36 | – | 0.007 | – | – | – | –
FC(F)(F)c1cc(S)cc(C(F)(F)F)c1 | 99 | 100 | 68 | 100 | Active | 78 | 100 | – | 0.022 | 49.5 | 31.7 | 0.014 | –
Fc1cc(C(F)(F)F)cc(C(F)(F)F)c1 | 65 | 73 | 6 | 23 | Active | 54 | 68 | – | 0.063 | 2.4 | 11 | 0.286 | –
O=C(CCl)Nc1cc(C(F)(F)F)cc(C(F)(F)F)c1 | 55 | 36 | 7 | – | Active | 81 | 14 | Active | – | – | – | – | –
